ChEMBL document CHEMBL3868616, “Synthesis and biological evaluation of hesperetin derivatives as agents inducing apoptosis” (2017)
Activity calls are given as the source filed them. No cut-off for these calls is given here.

Columns and labels:
[1] = Anticlonogenic activity in human HCT116 cells after 6 days by crystal violet staining based assay; type: functional; settings: HCT-116, 144 h
Outline: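 HCT116 colon cancer cells, long-term clonogenic survival assay. Compound exposure for six days at 0, 5, 10 and 20 µM (results section also lists 40 µM). Colonies stained with 0.1% crystal violet and quantified by densitometry. GI50 computed from the concentration–response data.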

[2] = biological target: Mitogen-activated protein kinase 9 (Homo sapiens) (UniProt P45984); assay: Increase in JNK2 phosphorylation at Thr183/Tyr185 residues in human HCT116 cells at 50 to 200 uM after 12 hrs by Western blot analysis; type: cell-based; settings: HCT-116
Outline: (§1)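 HCT116 cells exposed to 0, 50, 100 or 200 µM for 1 and 12 h. Whole-cell lysates immunoblotted with an antibody specific for phospho-JNK1/2 (Thr183/Tyr185), with GAPDH as the internal loading control.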

HCT-116 [3] = assay: Induction of apoptosis in human HCT116 cells assessed as late apoptotic cells at 50 uM after 24 hrs by FITC-annexin V/propidium iodide staining based fluorescence assay (reference value: 3%); type: functional
HCT-116 [4] = assay: Induction of apoptosis in human HCT116 cells assessed as necrotic cells at 50 uM after 24 hrs by FITC-annexin V/propidium iodide staining based fluorescence assay (reference value: 2%); type: functional
HCT-116 [5] = assay: Induction of apoptosis in human HCT116 cells assessed as early apoptotic cells at 50 uM after 24 hrs by FITC-annexin V/propidium iodide staining based fluorescence assay (reference value: 6%); type: functional
HCT-116 [6] = assay: Induction of apoptosis in human HCT116 cells assessed as viable cells at 50 uM after 24 hrs by FITC-annexin V/propidium iodide staining based fluorescence assay (reference value: 90%); type: functional; settings: HCT-116, 24 h, read-out: Activity
[7] = Cytotoxicity against human HCT116 cells assessed as decrease in cell viability at 80 uM after 24 hrs by CCK-8 assay; type: functional, HCT-116
Outline: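 HCT116 cells seeded at 5 × 10^3 per well and treated 24 h at 10, 20, 40, 80 and 100 µM. Viability read with CCK-8 as absorbance at 450 nm. Compared with vehicle by one-way ANOVA followed by Sidak's multiple comparisons test.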

[8] = biological target: Mitogen-activated protein kinase 8 (Homo sapiens) (UniProt P45983); assay: Increase in JNK1 phosphorylation at Thr183/Tyr185 residues in human HCT116 cells at 50 to 200 uM after 12 hrs by Western blot analysis; type: cell-based; settings: HCT-116; outline: as §1
[9] = biological target: Mitogen-activated protein kinase 8 (Homo sapiens) (UniProt P45983); assay: Increase in JNK1 phosphorylation at Thr183/Tyr185 residues in human HCT116 cells at 50 to 200 uM measured up to 1 hr by Western blot analysis; type: cell-based; settings: HCT-116; outline: as §1
HCT-116 [10] = assay: Induction of apoptosis in human HCT116 cells assessed as increase in caspase-3 cleavage at 50 uM by immuno blot analysis; type: functional, cell-based; settings: TDE = time-dependent effect
Outline: (§2)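 HCT116 cells exposed to 50 µM for 0, 12 and 24 h. Total cell lysates immunoblotted with antibodies against cleaved caspase-9, cleaved caspase-3 and PARP.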

HCT-116 [11] = assay: Induction of apoptosis in human HCT116 cells assessed as increase in caspase-9 cleavage at 50 uM by immuno blot analysis; type: functional, cell-based; settings: TDE = time-dependent effect; outline: as §2
[12] = biological target: Mitogen-activated protein kinase 9 (Homo sapiens) (UniProt P45984); assay: Increase in JNK2 phosphorylation at Thr183/Tyr185 residues in human HCT116 cells at 50 to 200 uM measured up to 12 hrs by Western blot analysis; type: cell-based; settings: HCT-116; outline: as §1
HCT-116 [13] = assay: Induction of apoptosis in human HCT116 cells assessed as increase in PARP cleavage at 50 uM measured up to 24 hrs by immuno blot analysis; type: functional, cell-based; outline: as §2
[14] = biological target: Mitogen-activated protein kinase 9 (Homo sapiens) (UniProt P45984); assay: Increase in JNK2 phosphorylation at Thr183/Tyr185 residues in human HCT116 cells at 50 to 200 uM measured up to 1 hr by Western blot analysis; type: cell-based; settings: HCT-116; outline: as §1
[15] = biological target: Mitogen-activated protein kinase 8 (Homo sapiens) (UniProt P45983); assay: Increase in JNK1 phosphorylation at Thr183/Tyr185 residues in human HCT116 cells at 50 to 200 uM measured up to 12 hrs by Western blot analysis; type: cell-based; settings: HCT-116; outline: as §1

Chain of Mitogen-activated protein kinase 8 (Homo sapiens) (P45983 whole entry): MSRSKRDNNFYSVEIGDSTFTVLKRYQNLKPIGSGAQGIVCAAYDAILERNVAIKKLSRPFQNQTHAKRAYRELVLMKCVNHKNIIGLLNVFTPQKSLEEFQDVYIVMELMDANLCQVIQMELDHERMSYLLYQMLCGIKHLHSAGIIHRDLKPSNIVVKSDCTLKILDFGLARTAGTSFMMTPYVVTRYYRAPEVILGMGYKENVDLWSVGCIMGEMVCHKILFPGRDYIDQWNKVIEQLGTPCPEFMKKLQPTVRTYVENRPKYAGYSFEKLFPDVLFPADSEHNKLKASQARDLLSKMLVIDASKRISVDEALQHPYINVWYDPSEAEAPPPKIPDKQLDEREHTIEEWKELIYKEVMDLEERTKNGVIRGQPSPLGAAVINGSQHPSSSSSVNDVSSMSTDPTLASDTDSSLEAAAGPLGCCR
Chain of Mitogen-activated protein kinase 9 (Homo sapiens) (P45984 whole entry, looked up): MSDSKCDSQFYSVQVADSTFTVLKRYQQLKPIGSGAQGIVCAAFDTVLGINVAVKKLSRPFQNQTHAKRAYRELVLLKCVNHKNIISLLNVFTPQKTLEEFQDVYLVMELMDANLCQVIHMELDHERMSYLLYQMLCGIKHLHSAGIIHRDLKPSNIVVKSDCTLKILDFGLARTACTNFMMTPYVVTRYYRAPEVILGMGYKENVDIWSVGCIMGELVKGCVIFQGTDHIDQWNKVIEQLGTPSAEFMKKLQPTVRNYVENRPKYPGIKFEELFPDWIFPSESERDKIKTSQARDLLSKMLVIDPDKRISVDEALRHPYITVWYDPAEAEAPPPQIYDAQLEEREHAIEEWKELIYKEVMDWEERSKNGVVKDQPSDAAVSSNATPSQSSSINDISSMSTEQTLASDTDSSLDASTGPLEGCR

SMILES: COc1ccc([C@@H]2CC(=O)c3c(O)cc(OC(=O)c4ccccc4C)cc3O2)cc1OC(=O)c1ccccc1C
- GI50 [1]: 48.7 µM

SMILES: COc1ccc([C@@H]2CC(=O)c3c(O)cc(OC(=O)/C=C/c4ccccc4)cc3O2)cc1OC(=O)/C=C/c1ccccc1
- GI50 [1]: 21 µM

SMILES: COc1ccc([C@@H]2CC(=O)c3c(O)cc(OC(=O)c4ccccc4C)cc3O2)cc1O
- GI50 [1]: 22.9 µM

SMILES: COc1ccc([C@@H]2CC(=O)c3c(O)cc(OC(=O)c4ccccc4)cc3O2)cc1O
- GI50 [1]: 16.5 µM

SMILES: COc1ccc([C@@H]2CC(=O)c3c(O)cc(O)cc3O2)cc1O [HESPERETIN]
- Activity [2]: Active
- Activity (HCT-116 [3]): 2%
- Activity (HCT-116 [4]): 0%
- GI50 [1]: 36.1 µM
- Activity (HCT-116 [5]): 9%
- viability at 50 µM (HCT-116 [6]): 88%
- Activity [7]: 15%
- Activity [8]: Active

SMILES: COc1ccc(C(=O)Oc2cc(O)c3c(c2)O[C@H](c2ccc(OC)c(OC(=O)c4ccc(OC)cc4)c2)CC3=O)cc1
- GI50 [1]: 35.7 µM

SMILES: CCCC(=O)Oc1cc(O)c2c(c1)O[C@H](c1ccc(OC)c(OC(=O)CCC)c1)CC2=O
- GI50 [1]: 13.2 µM

SMILES: COc1ccc([C@@H]2CC(=O)c3c(O)cc(OC(=O)c4ccccc4)cc3O2)cc1OC(=O)c1ccccc1
- GI50 [1]: 46 µM

SMILES: COc1ccc([C@@H]2CC(=O)c3c(O)cc(OC(=O)c4ccc(C)cc4)cc3O2)cc1OC(=O)c1ccc(C)cc1
- GI50 [1]: 71.7 µM

SMILES: COc1ccc([C@@H]2CC(=O)c3c(O)cc(OC(=O)Cc4ccccc4)cc3O2)cc1OC(=O)Cc1ccccc1
- GI50 [1]: 63.9 µM

SMILES: C/C=C/C(=O)Oc1cc(O)c2c(c1)O[C@H](c1ccc(OC)c(O)c1)CC2=O
- GI50 [1]: 16.9 µM

SMILES: CCCC(=O)Oc1cc(O)c2c(c1)O[C@H](c1ccc(OC)c(O)c1)CC2=O
- Activity [9]: Active
- Activity (HCT-116 [10]): Tde
- Activity (HCT-116 [3]): 5%
- Activity (HCT-116 [11]): Tde
- Activity (HCT-116 [4]): 0%
- Activity [12]: Active
- GI50 [1]: 12 µM
- Activity (HCT-116 [5]): 39%
- viability at 50 µM (HCT-116 [6]): 55%
- Activity (HCT-116 [13]): Active
- Activity [7]: 50%
- Activity [14]: Active
- Activity [15]: Active

SMILES: COc1ccc([C@@H]2CC(=O)c3c(O)cc(OC(=O)C(C)(C)C)cc3O2)cc1O
- GI50 [1]: 31.5 µM
